Measurements of several laboratories.
Each line is one published result; the experiments were not run side by side.
Observed: enzyme activity
Mode: inhibitor
ABL1 T315I: Tyrosine-protein kinase ABL1 (ABL1, Homo sapiens, UniProt P00519, T315I)
ABL1: Tyrosine-protein kinase ABL1 (ABL1, Homo sapiens, UniProt P00519)
ABL1 Y253F: Tyrosine-protein kinase ABL1 (ABL1, Homo sapiens, UniProt P00519, Y253F)

`COc1cc2ncnc(Nc3ccc(Oc4ccccc4)cc3C)c2cc1OC` gave an inhibition of 5% (ABL1 T315I; 1 µM).
The inhibition of `CNc1cccc2cc(C(=O)Nc3ccc(C(=O)O)cc3)c(=O)[nH]c12` is reported as 1.8% (ABL1; 10 µM).
With `CNC(=O)c1cc2c(Oc3ccc(NC(=O)C4(C(=O)Nc5ccc(F)cc5)CC4)cc3)ccnc2cc1OC` the inhibition was 78% (ABL1 Y253F; radiometric; 1 µM).
`CS(=O)(=O)Nc1cccc(-c2csc(NC(=O)CSc3nc4nccnc4c(=O)n3CCc3ccccc3)n2)c1` has an inhibition of 2% (ABL1; 10 µM).
The inhibition of `COc1cc2ncnc(Nc3ccc(Oc4ccccc4)c(C)c3C)c2cc1OC` is reported as 2% (ABL1 Y253F; 1 µM).
For `O=C(CSc1nc2nccnc2c(=O)n1CCc1ccccc1)Nc1nccs1`, the inhibition was 2% (ABL1 T315I; 10 µM).
`CC/C(=N\NC(=O)NCc1cccc(O)c1)c1ccc(O)c(C)c1O` gave an inhibition of -1.5% (ABL1 T315I; 0.1 µM).
For `COc1cc(-c2cc(-c3ccc(N4CCNCC4)cc3)cnc2N)cc(OC)c1OC`, the inhibition was 96% (Tyrosine-protein kinase ABL1 (ABL1, Homo sapiens, UniProt P00519, Q252H); 1 µM).
For `CN(C)C1CCN(CC#Cc2nn(C3CCCC3)c3nc(NCc4ccccc4)ncc23)C1` (stereo not drawn), the inhibition was 31% (ABL1; FRET; 10 µM).
